These results are taken from publication PMC7233462 (Cell reports, 2019).

In assay [1] the target is T1, PpKAI2-like C (Physcomitrium patens, UniProt A9SKF7). The experiment in a line: Differential scanning fluorimetry. Format: binding, Physcomitrella patens. Background: DSF heats the sample and reads unfolding from a dye or from intrinsic fluorescence.
Assay [2] has as its system PpKAI2-like D. As to the kind of experiment: Differential scanning fluorimetry. In kind it is binding, Physcomitrella patens.
Assay [3] relates to PpKAI2-like E. As to the kind of experiment: Differential scanning fluorimetry. Format: binding, Physcomitrella patens.
The target in assay [4] is T1, PpKAI2-like C. Format: biochemical, Physcomitrella patens. As to conditions: 1 μM PpKAI2-like C, 1 mM substrate, 3 h, room temperature.
Assay [5] deals with PpKAI2-like D. Format: biochemical, Physcomitrella patens. As to conditions: 1 μM PpKAI2-like D, 1 mM substrate, 3 h, room temperature.
Assay [6] deals with PpKAI2-like E. In kind it is biochemical, Physcomitrella patens. The settings on record: 1 μM PpKAI2-like E, 1 mM substrate, 3 h, room temperature.
Assay [7] addresses T1, PpKAI2-like C. The experiment in a line: Mass spectrometry of protein for D ring modification. The settings on record: PpKAI2-like C incubated with ligand. Format: biochemical, Physcomitrella patens.
For assay [8], the system named is PpKAI2-like D. The description is as above. In kind it is biochemical, Physcomitrella patens. As to conditions: PpKAI2-like D incubated with ligand.
Assay [9] deals with PpKAI2-like E. The assay is described as above. In kind it is biochemical, Physcomitrella patens. As to conditions: PpKAI2-like E incubated with ligand.
Assay [10] concerns the target T2, PpKAI2-like H (Physcomitrium patens, UniProt A9SG07). The experiment in a line: Differential scanning fluorimetry. In kind it is binding, Physcomitrella patens. As to conditions: PpKAI2-like H wild-type.
The target in assay [11] is T2, PpKAI2-like H. The experiment in a line: Fluorescence-based equilibrium microdialysis, KAR1 binding. On the set-up: species or system Physcomitrella patens.
The next assay has as its target PpKAI2-like K. The description is as above. More on the design: species or system Physcomitrella patens.
A further assay addresses PpKAI2-like L. Described as above. On the set-up: species or system Physcomitrella patens.
In assay [12] the target is T1, PpKAI2-like C. Described as above. On the set-up: species or system Physcomitrella patens.
Assay [13] relates to PpKAI2-like D. The assay is described as above. More on the design: species or system Physcomitrella patens.
Assay [14] concerns PpKAI2-like E. The description is as above. More on the design: species or system Physcomitrella patens.
Another assay deals with PpKAI2-like B. The description is as above. On the set-up: species or system Physcomitrella patens.
Assay [15] deals with PpKAI2-like E SDIDSM166TDIHDE. Described as above. On the set-up: species or system Physcomitrella patens. As to conditions: loop-swap PpKAI2-like E SDIDSM166TDIHDE.
Assay [16] relates to PpKAI2-like H TDIHDE167SDIDSM. Described as above. More on the design: species or system Physcomitrella patens. As to conditions: loop-swap PpKAI2-like H TDIHDE167SDIDSM.
The target of another assay is AtKAI2. As to conditions: read-out: published affinity, ref Guo et al., 2013; cited from earlier work.
Assay [17] relates to Physcomitrella caulonema growth. The settings on record: ref Hoffmann et al., 2014; cited from earlier work.
The target of the next assay is T3, PpKAI2-like E S166A (Physcomitrium patens, UniProt A9ST85, S166A).
T3 sequence (A9ST85 1-270 S166A): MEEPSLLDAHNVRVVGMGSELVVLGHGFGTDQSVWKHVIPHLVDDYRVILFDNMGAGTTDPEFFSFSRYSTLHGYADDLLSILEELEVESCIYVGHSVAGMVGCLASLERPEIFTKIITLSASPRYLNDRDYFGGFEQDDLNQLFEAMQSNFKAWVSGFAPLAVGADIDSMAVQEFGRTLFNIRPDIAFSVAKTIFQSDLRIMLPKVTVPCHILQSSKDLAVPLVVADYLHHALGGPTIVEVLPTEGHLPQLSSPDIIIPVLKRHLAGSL
As to the kind of experiment: Isothermal titration calorimetry of. Format: binding, Physcomitrella patens. Summed up: (§1)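 GST-fused protein (wild-type or point mutant) was expressed in E. coli BL21-CodonPlus-RIL, HRV3-cleaved on glutathione resin, then size-excluded in 20 mM Tris-HCl, 30 mM NaCl, 1 mM TCEP, pH 7.7. Protein at 1800 μM was titrated into 40 μM racemic GR24 over 20 injections spaced 240 s apart. Data were fitted to a one-site binding model.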
In general terms: ITC needs no label: the signal is the heat of the interaction.

Assay [18] has as its target PpKAI2-like E S166D S170D. The experiment in a line: Isothermal titration calorimetry of. Format: binding, Physcomitrella patens. As to conditions: ITC. The method in brief: as §1
The subject of assay [19] is PpKAI2-like E SDIDSM166TDIHDE. As to the kind of experiment: Differential scanning fluorimetry. In kind it is binding, Physcomitrella patens. The settings on record: loop-swap PpKAI2-like E SDIDSM166TDIHDE.
The subject of assay [20] is PpKAI2-like H TDIHDE167SDIDSM. As to the kind of experiment: Differential scanning fluorimetry. Format: binding, Physcomitrella patens. The settings on record: loop-swap PpKAI2-like H TDIHDE167SDIDSM.
The subject of a further assay is D14. The settings on record: Arabidopsis D14; ref Zhao et al., 2013; cited from earlier work.
The test system of a further assay is DAD2. The settings on record: Petunia paralog DAD2; ref Hamiaux et al., 2012; cited from earlier work.

(+)-5-deoxystrigol: the “change of protein melting point (DSF)” value at PpKAI2-like C [1], with PpKAI2-like D [2] and with PpKAI2-like E [3] was “unable to detect a change in melting points” in each case. Moreover, the “degradation of intact substrate mass” value on PpKAI2-like C [4], in the assay with PpKAI2-like D [5] and in the assay with PpKAI2-like E [6] was “did not observe any effect” in each case. Moreover, the “D ring modification of active site histidine” value at PpKAI2-like C [7], in the assay with PpKAI2-like D [8] and in the assay on PpKAI2-like E [9] was “unable to detect the modification” throughout.

On to `CC1=CC(O/C=C(C)\C=C\C2=C(C)CCCC2(C)C)OC1=O` (racemic) [rac-carlactone], for which the “change of protein melting point (DSF)” value at PpKAI2-like C [1], in the assay on PpKAI2-like D [2] and with PpKAI2-like E [3] was “unable to detect any interaction” in each case. The “binding / interaction (DSF)” value at PpKAI2-like H [10] is recorded as “unable to detect any interaction”.

In the case of `Cc1c2ccocc-2oc1=O` [KAR1], the Kd at PpKAI2-like H [11] was 6.7 µM; at PpKAI2-like K it was 7.7 µM; on PpKAI2-like L, 5.2 µM; at AtKAI2, 9 µM. Also, the KAR1 binding entry on PpKAI2-like C [12] is on record as “unable to detect KAR1 binding”; with PpKAI2-like D [13], “unable to detect KAR1 binding”; in the assay on PpKAI2-like E [14], “unable to detect KAR1 binding”; in the assay on PpKAI2-like B it was “do not bind”; in assay [15], “weak binding”; in assay [16], “lost KAR1 binding ability”. For the same molecule, the “effect on Physcomitrella caulonema growth” value in [17] is “not found any effect”.

Turning to `CC1=CC(O/C=C2/C(=O)OC3c4ccccc4CC23)OC1=O` (racemic) [(±)-GR24], the Kd on PpKAI2-like E S166A came out at 81 µM. Besides, in assay [18], the “binding of (±)-GR24” value is recorded as “unable to detect binding”. Moreover, the results for the “change of protein melting point (DSF)” value at PpKAI2-like C [1], in the assay with PpKAI2-like D [2] and in the assay on PpKAI2-like E [3] were “destabilization”, “destabilization” and “strongest shift of the protein melting point”, respectively. The “binding / interaction (DSF)” value at PpKAI2-like H [10] is listed as “no binding observed”. Moreover, the “affinity (DSF)” value in assay [19] is recorded as “reduced compared to wild-type”; in assay [20] it was “weak affinity”. Also, the turnover rate with D14 is given as 1 (±)-GR24 molecule/3 min; in the assay with DAD2, 3 (±)-GR24 molecules/hr.

As for (+)-4-deoxyorobanchol, the “change of protein melting point (DSF)” value on PpKAI2-like C [1], in the assay on PpKAI2-like D [2] and with PpKAI2-like E [3] was “unable to detect a change in melting points” throughout.

For the molecule (−)-4-deoxyorobanchol, the “change of protein melting point (DSF)” value on PpKAI2-like C [1], in the assay on PpKAI2-like D [2] and with PpKAI2-like E [3] was “unable to detect a change in melting points” in each case.

On to (−)-5-deoxystrigol, for which the “change of protein melting point (DSF)” value on PpKAI2-like C [1], with PpKAI2-like D [2] and in the assay on PpKAI2-like E [3] was “absolute preference” throughout. In addition, the “binding / interaction (DSF)” value at PpKAI2-like H [10] is on record as “no binding observed”. Also, the “affinity (DSF)” value in [19] is listed as “reduced compared to wild-type”; in assay [20], “weak affinity”. Moreover, the “degradation of intact substrate mass” value on PpKAI2-like C [4], in the assay with PpKAI2-like D [5] and in the assay on PpKAI2-like E [6] was “loss of intact (−)-5-deoxystrigol mass” in each case. Also, the “D ring modification of active site histidine” value at PpKAI2-like C [7], with PpKAI2-like D [8] and with PpKAI2-like E [9] was 96 Da mass of the D ring to be attached to the active site histidines in each case.
